Assay outcomes from PubChem BioAssay.
The list is not random: actives were taken first. Their share in the collection is about 2.2%.
697 NFkB inh = inhibitors of PMA/ionomycin-induced NF-kB reporter, 697 cells, primary screen, B-cell NF-kB inhibitor project, cell-based, luminescence, uHTS | inhibition, % at 4 µM | hit rate 0.33% among 330,000 | 697 B-cell NF-kB luciferase reporter, 16 h; in the data active = inhibition above about 35%
NR2E3 ag-1 = inhibitors of NR2E3-RetCOR corepressor binding, primary screen, NR2E3 agonist project, biochemical, TR-FRET, GST-NR2E3, biotin-RetCOR; Photoreceptor-specific nuclear receptor (Homo sapiens), Q9Y5X4; 1536-well; inhibition of corepressor binding, % at 4.78 µM; hit rate 0.12% among 320,000; AID 2300, 2010;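 active = percent inhibition above the cutoff of mean plus 3 SD of all tested compounds, set per screening campaign, cut at about 20% in these data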;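 note: 0% = DMSO wells and 100% = biotin wells as full block of FRET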
Target sequence (Q9Y5X4 whole entry, looked up): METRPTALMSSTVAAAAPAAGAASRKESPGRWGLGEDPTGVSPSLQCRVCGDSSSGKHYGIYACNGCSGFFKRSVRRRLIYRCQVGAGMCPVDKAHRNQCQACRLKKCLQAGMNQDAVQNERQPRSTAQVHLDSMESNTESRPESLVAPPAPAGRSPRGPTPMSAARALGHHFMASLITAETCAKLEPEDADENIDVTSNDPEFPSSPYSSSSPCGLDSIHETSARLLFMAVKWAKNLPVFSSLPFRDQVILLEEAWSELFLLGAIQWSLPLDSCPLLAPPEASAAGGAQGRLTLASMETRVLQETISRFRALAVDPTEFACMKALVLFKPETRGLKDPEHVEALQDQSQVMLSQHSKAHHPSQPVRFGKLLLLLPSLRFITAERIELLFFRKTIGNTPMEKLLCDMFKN
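system = GST-tagged NR2E3 plus biotinylated RetCOR corepressor | input = 1.35 nM GST-NR2E3 | also added = 7 nM biotin-RetCOR | schedule = 5 h incubation at 4 °C | measured by = TR-FRET with europium anti-GST and streptavidin-D2, 340 nm excitation | read-out = percent loss of FRET ratio relative to control wells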
Jurkat NFkB inh = inhibitors of induced NF-kB luciferase reporter, primary screen, TCR NF-kB activation inhibitor project, cell-based, luminescence, uHTS; Jurkat, PMA/ionomycin-induced NF-kB luciferase reporter; inhibition, % at 4 µM; AID 435003, 2010; hit rate 0.53% among 330,000; in the data active = inhibition above about 50%
FGF22 binding = binders of human FGF22 protein, primary screen, FGF22 synaptogenesis inhibitor project, biophysical, thermal shift, single point; Fibroblast growth factor 22 (Homo sapiens), Q9HCT0; recombinant FGF22 thermal shift, SYPRO orange fluorescence; percent of sucrose octasulfate shift, DMSO zero; activity (Tm shift, normalised), % at 9.99 µM; hit rate 1.5% among 340,000;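 active = mean Tm shift, scaled 0 neutral to 100 positive control, at about 1.3% or above, every replicate too, limit read from the data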
Target sequence (Q9HCT0 whole entry, looked up): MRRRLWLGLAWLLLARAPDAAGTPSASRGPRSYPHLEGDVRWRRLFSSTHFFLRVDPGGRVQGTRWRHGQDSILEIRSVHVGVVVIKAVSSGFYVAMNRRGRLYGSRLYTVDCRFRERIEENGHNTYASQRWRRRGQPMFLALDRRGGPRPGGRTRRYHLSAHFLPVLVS
miR-122 sensor = miR-122 Renilla sensor signal increase in Huh7, primary screen, miR-122 inhibitor project, cell-based, single point, plate reader | Huh7 miR-122 Renilla luciferase sensor, 48 h; neutral wells = 0, positive control = 100 | activation (reporter increase), % at 12.5 µM | hit rate 0.3% among 340,000 | AID 602342, 2012;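 active = mean replicate activation score at least 90 and every replicate individually at or above 90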;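 note: higher luciferase means less miR-122 activity so hits act as miR-122 inhibitors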
NR2E3 ag-2 = NR2E3 agonists in two-hybrid cells, primary screen, cell-based, luminescence, CHO-S, Gal4-NCOR/VP16-NR2E3; Photoreceptor-specific nuclear receptor (Homo sapiens), Q9Y5X4; inhibition of corepressor binding, % at 3.98 µM; hit rate 0.35% among 360,000; luciferase;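 active = inhibition above the mean of all tested compounds plus 3 SD, cut at about 70% in these data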;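 note: 0% = DMSO with NR2E3 transfected cells and 100% = cells lacking NR2E3 construct; higher means lower luciferase signal from less NR2E3 corepressor binding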
NR2E3 ag confirm-1 = NR2E3 agonists, confirmation, biochemical, TR-FRET; shares compounds with NR2E3 ag-1; cell-free NR2E3 corepressor release, 5 h; activation (reported as inhibition), % at 3.98 µM; hit rate 39% among 360; AID 2379, 2010; in the data active = activation above about 20%
PPARg-NCOR2 ctr = agonists of PPARg-NCOR2 corepressor interaction, counter-screen for NR2E3 agonist project, biochemical, TR-FRET; shares compounds with NR2E3 ag-1; TR-FRET PPARg-NCOR2 coregulator interaction; inhibition, % at 3.98 µM; hit rate 45% among 360; AID 504787, 2011; in the data active = inhibition above about 20%;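 note: 0% = DMSO vehicle and 100% = wells without protein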
Jurkat NFkB conf = PMA/ionomycin-induced NF-kB reporter inhibitors, Jurkat retest, confirmation, T-cell NF-kB inhibitor project, cell-based, luminescence, single concentration | Jurkat NF-kB luciferase, 16 h | inhibition, % at 4 µM | shares compounds with Jurkat NFkB inh | hit rate 27% among 2,700;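 active = inhibition reaching about 45% at 4 µM in either replicate, limit read from the data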;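 note: plate controls were PMA/ionomycin stimulated DMSO wells for no effect and unstimulated DMSO wells for full effect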
NR2E3 ag confirm-2 = NR2E3 agonist confirmation in cells, cell-based, luminescence, CHO-S two-hybrid. shares compounds with NR2E3 ag-2. inhibition, % at 3.98 µM. hit rate 51% among 2,300. CHO-S mammalian two-hybrid NR2E3-NCOR, luciferase luminescence;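 active = average inhibition above a cutoff equal to the mean inhibition of all tested compounds plus one SD, cut at about 70% in these data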;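 note: 0% = DMSO in NR2E3 cells and 100% = DMSO in cells lacking NR2E3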
GAL4-VP16 luc = GAL4-VP16 reporter modulators, confirmation, counter-screen for NR2E3 agonist project, cell-based, luminescence, CHO-S, high throughput; shares compounds with NR2E3 ag-2; CHO-S GAL4-VP16 luciferase reporter; inhibition, % at 3.98 µM; hit rate 29% among 2,300; AID 624379, 2012;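 active = mean inhibition above a cutoff equal to the average over all tested compounds plus one standard deviation, cut at about 70% in these data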;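 note: luciferase from a UAS reporter driven by GAL4-VP16 transactivation; 0% = DMSO with VP16-transfected cells and 100% = DMSO with cells lacking VP16; higher means less reporter light so more repression of VP16 activity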
* = called active by the depositor; . = no result shown; [ ] = another dose, or the depositor's remark.

SMILES | 697 NFkB inh | NR2E3 ag-1 | Jurkat NFkB inh | FGF22 binding | miR-122 sensor | NR2E3 ag-2 | others
CC12CCC(O)CC1CCC1C2CCC2(C)C(C3=CC(=O)OC3)C(O)CC12O (stereo not drawn) | . | . | . | 0 | -1 | -9
Cc1cc(C=O)c(C)n1C(C)C | 11 | 3 | 7 | 43* | . | -9
CCCn1c(C)cc(C=O)c1C | 17 | 0 | -10 | 0 | . | 6
CCOC(=O)[C@@H]1[C@@H]2NC(=O)N(C)[C@@]1(C)Oc1ccccc12 | . | . | . | 0 | . | .
CC(=O)OC1CC(OC2C(O)CC(OC3C(O)CC(OC4CCC5(C)C(CCC6C5CC(O)C5(C)C(C7=CC(=O)OC7)CCC65O)C4)OC3C)OC2C)OC(C)C1OC1OC(CO)C(O)C(O)C1O (stereo not drawn) | . | . | . | 0 | 126* | -3
C/C(=N\N1CCCCCC1)c1c(O)n(-c2ccc(C)cc2)c(=O)[nH]c1=O | -21 | 3 | 10 | 44* | -1 | -13
O=C(NCCO)c1nsnc1NCCCl | -31 | 0 | -13 | 43* | . | 32
COc1ccc(-c2nc3ccccc3n2OC(=O)N(C)C)cc1 | -96 | 1 | -79 | . | 114* | -16
COC(=O)[C@@H]1[C@@H](CO)[C@@H]2Cn3c(ccc(C4=CCCC4)c3=O)[C@H]1N2CC1CCCCC1 | . | . | . | 0 | -2[16.7 µM] | .
COC(=O)[C@@H]1[C@@H](CO)[C@@H]2Cn3c(ccc(-c4cccc(OC)c4)c3=O)[C@H]1N2C(=O)c1cnccn1 | . | . | . | 0 | -4[16.7 µM] | .
CC(C)OC(=O)Nc1ccc(N=C(N)N[N+](=O)[O-])cc1 | -11 | 0 | -23 | 43* | -4 | -12
CN(C)c1ccc(/C=C/C=C2/C(=O)NC(=O)N(c3ccccc3)C2=O)cc1 | . | . | . | 44* | . | 19
O=C(Cc1ccccc1)N1C[C@@H]2[C@H](c3ccccc31)[C@@H](CO)N2Cc1ccccc1 | . | . | . | 0 | -17[16.7 µM] | .
C[C@]12CC[C@H](O)C[C@H]1CC[C@@H]1[C@@H]2CC[C@]2(C)[C@@H](C3=CC(=O)OC3)CC[C@]12O | 9 | 1 | 101* | 0 | 123* | -4 | Jurkat NFkB conf=91*
O=C(O)[C@@H]1[C@@H](CO)[C@@H]2Cn3c(cccc3=O)[C@H]1N2C(=O)c1ccccc1 | . | . | . | 0 | . | .
COC(=O)C1CN(C#N)N(c2ccc(Cl)cc2)C12c1ccccc1-c1ccccc12 (stereo not drawn) | -62 | 0 | 87* | . | -11 | 80* | Jurkat NFkB conf=60*;NR2E3 ag confirm-2=92*;GAL4-VP16 luc=63
O=C(O)[C@@H]1[C@@H](CO)[C@@H]2Cn3c(ccc(-c4ccccc4)c3=O)[C@H]1N2S(=O)(=O)c1ccccc1F | . | . | . | 0 | -4[16.7 µM] | .
O=C(Cc1ccncc1)N1CCCCN2[C@H](C1)[C@H](c1ccc(C#CC3(O)CCCC3)cc1)[C@@H]2CO | . | . | . | 0 | 6[16.7 µM] | .
Cc1nc2c(=O)n(C)c(=O)nc-2n(C)n1 | -30 | 38* | 56* | . | -24 | 114* | NR2E3 ag confirm-1=40*;PPARg-NCOR2 ctr=64*;Jurkat NFkB conf=100*;NR2E3 ag confirm-2=100*;GAL4-VP16 luc=98*
CN(C)C(=O)On1c(-c2ccccc2)nc2ccc(Cl)cc21 | -20 | 3 | -48 | . | 1 | -42
CC12CCC(O)CC1CCC1C2CCC2(C)C(C3=CC(=O)OC3)CCC12O (stereo not drawn) | . | . | . | 0 | 88 | -27
COc1ccccc1N1C(=O)NC(=O)/C(=C/c2ccc3c(c2)Cc2ccccc2-3)C1=O | 10 | 2 | -8 | 43* | . | -99
CC1(O)CCC2C3CCC4=CC(=O)CCC4=C3C=CC21C (stereo not drawn) | . | . | . | 43* | -6 | 33
O=C(Cc1ccccc1)N1CCCCN2[C@@H](CO)[C@@H](c3ccc(-c4ccccc4)cc3)[C@@H]2C1 | . | . | . | 0 | -4[16.7 µM] | .
CCOC(=O)c1c(NS(=O)(=O)c2ccccc2)n(CCCOC)c2nc3ccccc3nc12 | 22 | 38* | 12 | . | . | 3 | NR2E3 ag confirm-1=1;PPARg-NCOR2 ctr=-9
SMILES | 697 NFkB inh | NR2E3 ag-1 | Jurkat NFkB inh | FGF22 binding | miR-122 sensor | NR2E3 ag-2 | others
COC(=O)[C@@H](N)CCCN=C(N)N[N+](=O)[O-] | 24 | 3 | 14 | 0 | -17 | -11
COc1cc(C2c3cc4c(cc3CC3COC(=O)C32)OCO4)cc(OC)c1OC (stereo not drawn) | -29 | . | 53* | 0 | -2 | 12 | Jurkat NFkB conf=49*
O=C1C(=O)c2ccccc2-c2ccccc21 | 15 | 37* | 34 | -1 | 5 | 68 | NR2E3 ag confirm-1=39*;PPARg-NCOR2 ctr=84*
COCC(=O)N1[C@@H]2Cn3c(ccc(C4=CCCC4)c3=O)[C@H]1[C@@H](C(=O)OC)[C@@H]2CO | . | . | . | 0 | 5[16.7 µM] | .
COC(=O)[C@H]1[C@H](CO)[C@H]2Cn3c(ccc(-c4ccc(OC)cc4)c3=O)[C@@H]1N2C(=O)c1ccccc1F | . | . | . | 0 | 5[16.7 µM] | .
O=C(O)[C@@H]1[C@@H](CO)[C@@H]2Cn3c(ccc(-c4cccc(F)c4)c3=O)[C@H]1N2CCc1ccccc1 | . | . | . | 0 | -4[16.7 µM] | .
C[C@H]1CCC[C@H](O)CCCCCc2cc(O)cc(O)c2C(=O)O1 | 9 | -2 | 7 | 0 | -2 | -8
COCCNC(=O)c1c(NC(=O)c2ccc(Br)o2)n(Cc2ccccc2)c2nc3ccccc3nc12 | -48 | 23* | -1 | . | -10 | -6 | NR2E3 ag confirm-1=-2;PPARg-NCOR2 ctr=5
COC(=O)[C@@H]1[C@@H](CO)[C@@H]2Cn3c(ccc(-c4ccccc4F)c3=O)[C@H]1N2C(=O)C1CCC1 | . | . | . | 0 | 4[16.7 µM] | .
